In ChEMBL document CHEMBL2021916, “Aflaquinolones A-G: secondary metabolites from marine and fungicolous isolates of Aspergillus spp” (J Nat Prod, 2012):
pIC50: −log10 of the molar value.

How the values were obtained:
MDA-MB-231 = test: Cytotoxicity against human MDA-MB-231 cells after 48 hrs by EZ-CyTox enhanced cell viability assay; format: functional, cell-based; conditions: MDA-MB-231, 48 h
Procedure, shortened: (§1)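 Seeding densities: K562 3 × 10⁴, B16F10 3 × 10³, HL-60 1 × 10⁵, MDA-MB-231 5 × 10³ and Hep3B 5 × 10³ cells per well. Cells were exposed for 48 h to test compounds supplied as DMSO solutions. Viability was read with the EZ-CyTox enhanced cell viability kit as absorbance at 450 nm.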

HL-60 = test: Cytotoxicity against human HL60 cells after 48 hrs by EZ-CyTox enhanced cell viability assay; format: functional, cell-based; conditions: HL-60, 48 h; procedure, shortened: as §1
B16-F10 = test: Cytotoxicity against mouse B16F10 cells after 48 hrs by EZ-CyTox enhanced cell viability assay; format: functional, cell-based; conditions: B16-F10, 48 h; procedure, shortened: as §1
K562 = test: Cytotoxicity against human K562 cells after 48 hrs by EZ-CyTox enhanced cell viability assay; format: functional, cell-based; conditions: K562, 48 h; procedure, shortened: as §1
[1] = Cytotoxicity against human Hep3B cells after 48 hrs by EZ-CyTox enhanced cell viability assay; format: functional, cell-based, Hep 3B2; procedure, shortened: as §1

Measured: pIC50

CO[C@@H]1C(=O)Nc2ccc(/C=C/[C@]3(C)CC[C@@H](O)[C@@H](C)C3)c(O)c2[C@@]1(O)c1ccccc1 [AFLAQUINOLONE B]
< 4.10: MDA-MB-231 | HL-60 | B16-F10 | K562 | [1]

O=C1Nc2ccccc2[C@@](O)(c2ccccc2)[C@@H]1O [AFLAQUINOLONE F]
< 4.10: MDA-MB-231 | HL-60 | B16-F10 | K562 | [1]

CO[C@@H]1C(=O)Nc2ccc(/C=C/[C@]3(C)CCC(=O)[C@@H](C)C3)c(O)c2[C@@]1(O)c1ccccc1 [AFLAQUINOLONE A]
< 4.10: MDA-MB-231 | HL-60 | B16-F10 | K562 | [1]

CO[C@@H]1C(=O)Nc2ccc(/C=C/[C@@]3(C)CCC(=O)[C@H](C)C3)c(O)c2[C@@]1(O)c1ccccc1 [AFLAQUINOLONE C]
< 4.10: MDA-MB-231 | HL-60 | B16-F10 | K562 | [1]

CO[C@@H]1C(=O)Nc2cccc(O)c2[C@@]1(O)c1ccccc1 [AFLAQUINOLONE E]
< 4.10: MDA-MB-231 | HL-60 | B16-F10 | K562 | [1]

O=C1Nc2ccccc2[C@@](O)(c2ccccc2)[C@H]1O [AFLAQUINOLONE G]
< 4.10: MDA-MB-231 | HL-60 | B16-F10 | K562 | [1]
